Laboratory results reported in ChEMBL document CHEMBL2021791, “Synthesis, structure-activity relationships and biological evaluation of caudatin derivatives as novel anti-hepatitis B virus agents” (Bioorg Med Chem, 2012).

Tests used:
[1] = system: Hepatitis B virus; assay: Selectivity ratio of CC50 for human HepG2(2.2.15) cells to IC50 for Hepatitis B virus infected in human HepG2.2.15 cells assessed as suppression of HBsAg secretion; assay type: cell-based; settings: read-out: Ratio CC50/IC50
Summary of the method: (§1)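 The selectivity index was calculated as CC50/IC50. CC50 is MTT cytotoxicity in HepG2 2.2.15 cells. No index was given where a value could not be obtained.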

[2] = system: Hepatitis B virus; assay: Selectivity ratio of CC50 for human HepG2(2.2.15) cells to IC50 for Hepatitis B virus infected in human HepG2(2.2.15) cells assessed as suppression of HBeAg secretion; assay type: cell-based; settings: read-out: Ratio CC50/IC50; summary of the method: as §1
[3] = system: Hepatitis B virus; assay: Antiviral activity against Hepatitis B virus infected in human HepG2(2.2.15) cells assessed as suppression of HbeAg secretion by ELISA; assay type: functional, organism-based
[4] = system: Hepatitis B virus; assay: Antiviral activity against Hepatitis B virus infected in human HepG2(2.2.15) cells assessed as suppression of HBsAg secretion by ELISA; assay type: functional, organism-based
[5] = system: Hepatitis B virus; assay: Antiviral activity against Hepatitis B virus infected in human HepG2(2.2.15) cells assessed as inhibition of viral DNA replication by RT-PCR analysis; assay type: functional, organism-based
[6] = system: Hepatitis B virus; assay: Selectivity ratio of CC50 for human HepG2(2.2.15) cells to IC50 for Hepatitis B virus infected in human HepG2(2.2.15) cells assessed as inhibition of viral replication; assay type: cell-based; settings: read-out: Ratio CC50/IC50; summary of the method: as §1
[7] = Cytotoxicity against human HepG2(2.2.15) cells by MTT assay; assay type: cell-based
Summary of the method: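 HepG2 2.2.15 cells were exposed to compounds and viability was read by a modified MTT method. CC50 is the concentration giving 50% cytotoxicity. Values are means of at least two experiments.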

Row | Structure (SMILES) | selectivity ratio [1] | selectivity ratio [2] | IC50 [3] | IC50 [4] | IC50 [5] | selectivity ratio [6] | CC50 ([7]; HepG2(2.2.15) cells) | CC50 ([7]; hepg2 2.2.15)
1 | CC(=O)[C@]1(O)CC[C@@]2(O)[C@]1(C)[C@H](OC(=O)/C=C(\C)C(C)C)C[C@@H]1[C@@]3(C)CC[C@H](OC(=O)COc4ccccc4)CC3=CC[C@]12O | 4.2 | 3.3 | 96.1 µM | 76.7 µM | 41 µM | 7.8 | 319 µM | 
2 | CC(=O)[C@]1(O)CC[C@@]2(O)[C@]1(C)[C@H](OC(=O)/C=C(\C)C(C)C)C[C@@H]1[C@@]3(C)CC[C@H](O)CC3=CC[C@]12O [CAUDATIN] | 1.7 | < 1.3 | > 183 µM | 143 µM | 40.6 µM | 6 |  | 245 µM
3 | CC(=O)[C@]1(OC(=O)c2cccnc2)CC[C@@]2(O)[C@]1(C)[C@H](OC(=O)/C=C(\C)C(C)C)C[C@@H]1[C@@]3(C)CC[C@H](OC(=O)c4cccnc4)CC3=CC[C@]12O | > 6.7 | > 2.4 | 135 µM | 90 µM | 24.7 µM | > 24.4 | 602 µM | 
4 | CC(=O)[C@]1(O)CC[C@@]2(O)[C@]1(C)[C@H](OC(=O)/C=C(\C)C(C)C)C[C@@H]1[C@@]3(C)CC[C@H](OC(=O)c4cccnc4)CC3=CC[C@]12OC(=O)c1cccnc1 | 1.8 | 1.7 | 204 µM | 199 µM | 97 µM | 3.6 | 350 µM | 
5 | CC(=O)[C@]1(O)CC[C@@]2(O)[C@]1(C)[C@H](OC(=O)/C=C(\C)C(C)C)C[C@@H]1[C@@]3(C)CC[C@H](OC(=O)c4cc5ccccc5[nH]4)CC3=CC[C@]12O | 1.7 | 1.1 | 33.7 µM | 21.7 µM | 3.63 µM | 10.1 | 36.7 µM | 
6 | CC(=O)[C@]1(OC(=O)/C=C/c2ccc3c(c2)OCO3)CC[C@@]2(O)[C@]1(C)[C@H](OC(=O)/C=C(\C)C(C)C)C[C@@H]1[C@@]3(C)CC[C@H](OC(=O)/C=C/c4ccc5c(c4)OCO5)CC3=CC[C@]12O | > 1.8 | > 2.5 | 407 µM | 575 µM | > 201 µM |  | > 1020 µM | 
7 | CC(=O)[C@]1(O)CC[C@@]2(O)[C@]1(C)[C@H](OC(=O)/C=C(\C)C(C)C)C[C@@H]1[C@@]3(C)CC[C@H](OC(=O)/C=C/n4ccnc4)CC3=CC[C@]12O | > 78 | > 111 | 13.2 µM | 18.7 µM | 7.48 µM | > 195 | > 1460 µM | 
8 | CC(=O)[C@]1(O)CC[C@@]2(O)[C@]1(C)[C@H](OC(=O)/C=C(\C)C(C)C)C[C@@H]1[C@@]3(C)CC[C@H](OC(=O)C(C#N)=C(C)C)CC3=CC[C@]12O | 3.3 | 2 | 221 µM | 136 µM | 30.6 µM | 14.8 | 452 µM | 
9 | C[C@H](Cn1cnc2c(N)ncnc21)OCP(=O)(O)O [TENOFOVIR ANHYDROUS] | > 1.3 | > 1.5 | 1240 µM | 1450 µM | 0.77 µM | > 2360 | > 1820 µM | 
